From the M2OR odorant receptor database
Changes are numbered by the printed parent chain.

Columns and labels:
Details in all cases: stereoisomer not certain
UniProt L7MU75 = molecular target: T1, UniProt L7MU75
T1 sequence (whole entry): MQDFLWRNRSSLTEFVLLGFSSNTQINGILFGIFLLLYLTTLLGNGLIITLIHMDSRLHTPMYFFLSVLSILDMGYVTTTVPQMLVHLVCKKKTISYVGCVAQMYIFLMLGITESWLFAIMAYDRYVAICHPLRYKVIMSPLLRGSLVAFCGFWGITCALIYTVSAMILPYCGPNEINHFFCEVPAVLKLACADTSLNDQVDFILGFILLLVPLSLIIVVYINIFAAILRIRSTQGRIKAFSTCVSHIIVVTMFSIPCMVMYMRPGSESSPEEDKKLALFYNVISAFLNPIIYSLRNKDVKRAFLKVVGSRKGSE
Method in brief: (§1)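 Transient luciferase assays in mammalian cell lines were common, though methods varied by source. The values come from published papers and their supplementary material, with extra details from the original authors when needed. Responsive refers to a measured signal the original authors judged statistically different from baseline, and non-responsive (inactive) to the remainder.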

UniProt L7N210 = molecular target: T2, UniProt L7N210
T2 sequence (whole entry): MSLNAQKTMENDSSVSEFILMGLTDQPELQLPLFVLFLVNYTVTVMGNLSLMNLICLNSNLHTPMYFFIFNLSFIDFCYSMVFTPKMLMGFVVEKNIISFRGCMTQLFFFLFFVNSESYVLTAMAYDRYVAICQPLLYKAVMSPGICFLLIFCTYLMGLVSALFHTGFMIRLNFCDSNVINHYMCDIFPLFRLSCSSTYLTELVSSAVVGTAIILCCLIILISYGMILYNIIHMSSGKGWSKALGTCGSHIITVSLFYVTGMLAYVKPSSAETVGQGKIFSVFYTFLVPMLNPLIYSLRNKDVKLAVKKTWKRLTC
Method in brief: as §1

UniProt Q3KPB0 = molecular target: T3, UniProt Q3KPB0
T3 sequence (whole entry): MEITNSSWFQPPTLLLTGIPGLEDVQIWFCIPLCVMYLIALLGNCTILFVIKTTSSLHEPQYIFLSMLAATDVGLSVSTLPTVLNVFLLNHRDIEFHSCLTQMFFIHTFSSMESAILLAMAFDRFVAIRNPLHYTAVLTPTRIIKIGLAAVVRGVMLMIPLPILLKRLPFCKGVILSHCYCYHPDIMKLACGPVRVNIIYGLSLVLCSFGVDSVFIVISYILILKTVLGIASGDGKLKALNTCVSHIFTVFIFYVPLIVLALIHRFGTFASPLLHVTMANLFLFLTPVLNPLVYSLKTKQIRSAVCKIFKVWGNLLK
Method in brief: as §1

UniProt Q3U0P3 = molecular target: T4, UniProt Q3U0P3
T4 sequence (whole entry): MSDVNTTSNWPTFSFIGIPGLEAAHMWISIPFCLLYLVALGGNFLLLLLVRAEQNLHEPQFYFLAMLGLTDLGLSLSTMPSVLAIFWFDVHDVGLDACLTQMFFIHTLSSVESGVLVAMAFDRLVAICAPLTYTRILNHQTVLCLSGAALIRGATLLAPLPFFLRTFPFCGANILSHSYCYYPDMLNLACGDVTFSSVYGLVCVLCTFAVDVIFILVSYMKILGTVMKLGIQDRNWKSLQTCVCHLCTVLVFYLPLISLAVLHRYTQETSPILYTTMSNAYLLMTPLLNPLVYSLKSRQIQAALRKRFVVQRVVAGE
Method in brief: as §1

UniProt Q7TQU8 = molecular target: T5, UniProt Q7TQU8
T5 sequence (whole entry): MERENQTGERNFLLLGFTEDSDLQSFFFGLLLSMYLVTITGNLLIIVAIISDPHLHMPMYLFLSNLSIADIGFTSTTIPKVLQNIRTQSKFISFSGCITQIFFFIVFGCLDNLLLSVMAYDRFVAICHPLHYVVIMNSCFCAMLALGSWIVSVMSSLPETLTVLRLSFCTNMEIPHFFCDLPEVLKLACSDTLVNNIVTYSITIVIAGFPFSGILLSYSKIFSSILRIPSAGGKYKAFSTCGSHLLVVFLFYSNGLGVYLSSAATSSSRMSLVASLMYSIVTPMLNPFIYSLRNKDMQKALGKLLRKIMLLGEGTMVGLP
Method in brief: as §1

UniProt Q7TQV4 = molecular target: T6, UniProt Q7TQV4
T6 sequence (whole entry): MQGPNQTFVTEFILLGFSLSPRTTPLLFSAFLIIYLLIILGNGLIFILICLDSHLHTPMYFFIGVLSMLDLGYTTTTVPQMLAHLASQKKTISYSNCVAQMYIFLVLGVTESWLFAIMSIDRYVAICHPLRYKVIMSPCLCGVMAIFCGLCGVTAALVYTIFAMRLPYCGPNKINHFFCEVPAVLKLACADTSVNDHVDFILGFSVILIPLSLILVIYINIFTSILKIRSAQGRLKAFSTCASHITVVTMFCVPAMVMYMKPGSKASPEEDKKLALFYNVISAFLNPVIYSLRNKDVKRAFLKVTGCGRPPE
Method in brief: as §1

UniProt Q7TR71 = molecular target: T7, UniProt Q7TR71
T7 sequence (whole entry): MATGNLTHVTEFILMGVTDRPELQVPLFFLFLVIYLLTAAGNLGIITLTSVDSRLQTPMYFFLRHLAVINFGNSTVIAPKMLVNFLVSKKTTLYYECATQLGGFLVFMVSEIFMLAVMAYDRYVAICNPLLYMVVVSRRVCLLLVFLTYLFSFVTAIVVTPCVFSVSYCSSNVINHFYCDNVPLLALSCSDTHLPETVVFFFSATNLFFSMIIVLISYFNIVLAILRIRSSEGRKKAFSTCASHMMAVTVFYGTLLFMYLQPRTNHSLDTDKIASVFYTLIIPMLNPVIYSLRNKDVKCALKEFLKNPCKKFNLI
Method in brief: as §1

UniProt Q7TR79 = molecular target: T8, UniProt Q7TR79
T8 sequence (whole entry): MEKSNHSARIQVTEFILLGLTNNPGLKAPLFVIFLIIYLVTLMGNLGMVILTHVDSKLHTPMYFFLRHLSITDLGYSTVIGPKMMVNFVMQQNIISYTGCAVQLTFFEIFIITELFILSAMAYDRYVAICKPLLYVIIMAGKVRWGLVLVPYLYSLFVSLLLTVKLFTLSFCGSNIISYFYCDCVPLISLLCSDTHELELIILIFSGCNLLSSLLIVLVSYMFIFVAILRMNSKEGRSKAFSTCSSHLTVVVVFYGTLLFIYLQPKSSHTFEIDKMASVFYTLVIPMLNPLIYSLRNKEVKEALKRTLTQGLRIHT
Method in brief: as §1

UniProt Q7TRA1 = molecular target: T9, UniProt Q7TRA1
T9 sequence (whole entry): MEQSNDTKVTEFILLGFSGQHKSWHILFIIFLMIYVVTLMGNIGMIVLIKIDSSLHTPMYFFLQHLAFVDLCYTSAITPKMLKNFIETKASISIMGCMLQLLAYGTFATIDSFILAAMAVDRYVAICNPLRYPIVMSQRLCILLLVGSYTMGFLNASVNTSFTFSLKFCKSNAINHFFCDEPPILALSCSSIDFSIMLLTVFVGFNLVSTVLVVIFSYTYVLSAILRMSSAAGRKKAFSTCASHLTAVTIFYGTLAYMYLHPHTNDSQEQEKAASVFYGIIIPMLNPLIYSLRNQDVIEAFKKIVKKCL
Method in brief: as §1

UniProt Q7TRA2 = molecular target: T10, UniProt Q7TRA2
T10 sequence (whole entry): T9 sequence (whole entry) with S18A, I86T, I94F, M95I, S112C, V208L, T219I, V221I, V305A
Method in brief: as §1

UniProt Q7TRA3 = molecular target: T11, UniProt Q7TRA3
T11 sequence (whole entry): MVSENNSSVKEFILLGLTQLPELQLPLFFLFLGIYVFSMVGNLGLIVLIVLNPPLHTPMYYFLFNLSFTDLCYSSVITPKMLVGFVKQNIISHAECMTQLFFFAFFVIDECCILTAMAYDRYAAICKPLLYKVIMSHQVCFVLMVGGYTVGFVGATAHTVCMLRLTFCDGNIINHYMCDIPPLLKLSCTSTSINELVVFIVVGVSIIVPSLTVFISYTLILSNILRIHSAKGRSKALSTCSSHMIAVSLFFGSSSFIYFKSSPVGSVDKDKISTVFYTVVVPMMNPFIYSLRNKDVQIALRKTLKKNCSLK
Method in brief: as §1

UniProt Q7TRE4 = molecular target: T12, UniProt Q7TRE4
T12 sequence (whole entry): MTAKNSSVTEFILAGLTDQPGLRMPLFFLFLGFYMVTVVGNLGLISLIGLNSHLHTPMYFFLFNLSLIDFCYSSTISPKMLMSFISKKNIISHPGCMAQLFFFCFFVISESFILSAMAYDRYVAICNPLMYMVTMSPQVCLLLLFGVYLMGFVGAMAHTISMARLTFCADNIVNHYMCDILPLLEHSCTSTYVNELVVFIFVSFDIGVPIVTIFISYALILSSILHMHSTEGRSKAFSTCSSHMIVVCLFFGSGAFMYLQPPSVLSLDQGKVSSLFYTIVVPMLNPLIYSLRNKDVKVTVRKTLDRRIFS
Method in brief: as §1

UniProt Q7TRM0 = molecular target: T13, UniProt Q7TRM0
T13 sequence (whole entry): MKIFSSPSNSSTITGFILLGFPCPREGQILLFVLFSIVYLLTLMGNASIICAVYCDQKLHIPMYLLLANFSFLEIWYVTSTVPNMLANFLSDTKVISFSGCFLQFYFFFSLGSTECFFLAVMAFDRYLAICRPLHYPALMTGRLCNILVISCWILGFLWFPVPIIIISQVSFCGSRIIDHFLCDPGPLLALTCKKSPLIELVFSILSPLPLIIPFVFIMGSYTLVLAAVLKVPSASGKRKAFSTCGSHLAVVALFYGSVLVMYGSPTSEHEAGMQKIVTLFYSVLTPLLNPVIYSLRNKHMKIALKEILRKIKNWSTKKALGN
Method in brief: as §1

UniProt Q7TRN9 = molecular target: T14, UniProt Q7TRN9
T14 sequence (whole entry): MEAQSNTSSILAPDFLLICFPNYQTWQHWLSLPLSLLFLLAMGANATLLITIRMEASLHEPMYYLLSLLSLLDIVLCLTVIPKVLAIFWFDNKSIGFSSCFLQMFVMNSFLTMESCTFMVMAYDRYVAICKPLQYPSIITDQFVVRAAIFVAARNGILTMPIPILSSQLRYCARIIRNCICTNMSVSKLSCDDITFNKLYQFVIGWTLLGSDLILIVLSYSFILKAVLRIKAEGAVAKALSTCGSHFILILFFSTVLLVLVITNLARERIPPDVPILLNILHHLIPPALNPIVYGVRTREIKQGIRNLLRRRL
Method in brief: as §1

UniProt L7N0P5 = molecular target: T15, UniProt L7N0P5
T15 sequence (whole entry): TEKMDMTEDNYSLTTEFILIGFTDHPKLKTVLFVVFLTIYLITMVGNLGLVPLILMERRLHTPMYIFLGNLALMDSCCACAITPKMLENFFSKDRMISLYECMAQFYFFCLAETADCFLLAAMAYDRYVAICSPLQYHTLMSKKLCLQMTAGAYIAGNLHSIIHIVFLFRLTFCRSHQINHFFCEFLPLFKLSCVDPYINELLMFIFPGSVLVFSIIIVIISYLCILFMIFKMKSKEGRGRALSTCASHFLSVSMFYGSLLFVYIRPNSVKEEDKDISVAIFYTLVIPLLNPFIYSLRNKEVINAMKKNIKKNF
Method in brief: as §1

Measured: odorant receptor agonist call

CCCCCCCCC(=O)O
active: UniProt Q7TRA1 | UniProt Q7TRA2 | UniProt Q7TRN9
not listed: UniProt L7N0P5
inactive: all other assays above

COc1cnccn1
active: UniProt L7N0P5
inactive: UniProt L7MU75 | UniProt L7N210 | UniProt Q3KPB0 | UniProt Q3U0P3 | UniProt Q7TQU8 | UniProt Q7TR79

O=C(Cl)CCCCCCCC(=O)Cl
inactive: UniProt L7MU75

CCC=O
inactive: UniProt L7MU75

CCCC(=O)OCC
inactive: UniProt L7MU75

CC(=O)OCC=C(C)C
active: UniProt Q7TQV4
not listed: UniProt Q7TRA1 | UniProt Q7TRA2 | UniProt Q7TRM0 | UniProt Q7TRN9 | UniProt L7N0P5
inactive: all other assays above

COc1nccnc1C(C)C
active: UniProt L7N0P5
inactive: UniProt L7MU75 | UniProt L7N210 | UniProt Q3KPB0 | UniProt Q3U0P3 | UniProt Q7TQU8 | UniProt Q7TR79

CCCCCC(C)(C)O
inactive: UniProt L7MU75

CC(C)=CCCC(C)CCO (stereo not drawn)
not listed: UniProt Q7TRA1 | UniProt Q7TRA2 | UniProt Q7TRM0 | UniProt Q7TRN9 | UniProt L7N0P5
inactive: all other assays above

CCC(=O)OC
inactive: UniProt L7MU75

CC1=CCC2CC1C2(C)C (stereo not drawn)
inactive: UniProt L7MU75

OCc1ccccc1
inactive: UniProt L7MU75

CCc1ncc(C)nc1CC
inactive: UniProt L7MU75 | UniProt L7N210 | UniProt Q3KPB0 | UniProt Q3U0P3 | UniProt Q7TQU8 | UniProt Q7TR79
active: UniProt L7N0P5

CCOc1ccccc1
inactive: UniProt L7MU75
